Screens: PubChem BioAssay, The Scripps Research Institute Molecular Screening Center
OXTR ag = human OXTR agonists, primary screen, fluorescence, CHO-OTR cells, Fluo-8 calcium. Fluo-8 calcium fluorescence; normalized: DMSO 0%, oxytocin 100%. activation, % at 3 µM. actives 0.32% (n = 320,000). AID 2435, 2010;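 active = activation above the mean of all tested compounds plus 3 SD, cutoff set per screening run, cut at about 20% in these data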;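 also: peak over basal fluorescence ratio from a 100 s FLIPR kinetic read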
V1aR counter = agonists of human V1a receptor, primary screen, counter-screen for OXTR agonist project, fluorescence, CHO-V1R cells | activation, % at 3 µM | Fluo-8 calcium fluorescence, agonist mode; 0% DMSO, 100% 3 nM vasopressin | Vasopressin V1a receptor (Homo sapiens), P37288 | actives 0.25% (n = 320,000);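 active = activation above the mean activation of all tested compounds plus 3 SD, per screening run, cut at about 20% in these data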;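 also: signal is peak over basal fluorescence ratio across a 100 second FLIPR read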
OXTR potentiator = human OXTR potentiators, primary screen, fluorescence, CHO-OTR cells, Fluo-8 calcium; Oxytocin receptor (Homo sapiens), P30559; Fluo-8 calcium fluorescence, potentiator mode; 0% = oxytocin EC15, 100% = EC100; activation, % at 3 µM; actives 0.061% (n = 320,000);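 active = activation above that plate's cutoff, the mean activation of tested compounds plus 3 SD, cut at about 6.6% in these data, passing the limit was not always enough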
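Assay system: CHO cell line stably expressing human OTR. Reagent: EC15 oxytocin agonist. Dosing: single dose, 3.0 µM nominal final compound concentration. Timing: compound 6 min at room temperature before oxytocin, 100 s read. Signal: kinetic Fluo-8 calcium fluorescence. Controls: oxytocin EC15 low and EC100 high.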
TRPML3 ag = human TRPML3 channel agonists, primary screen, cell-based, HEK293 TRPML3-YFP, Fluo-8 calcium fluorescence, 3 µM; 100% = the carbachol control signal; actives 0.29% (n = 220,000); activation, % at 3 µM; Mucolipin-3 (Homo sapiens), Q8TDD5;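 active = activation above its plate's cutoff, the mean activation of the plate's test wells plus 3 SD, cut at about 12% in these data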
Target sequence (Q8TDD5 whole entry, looked up): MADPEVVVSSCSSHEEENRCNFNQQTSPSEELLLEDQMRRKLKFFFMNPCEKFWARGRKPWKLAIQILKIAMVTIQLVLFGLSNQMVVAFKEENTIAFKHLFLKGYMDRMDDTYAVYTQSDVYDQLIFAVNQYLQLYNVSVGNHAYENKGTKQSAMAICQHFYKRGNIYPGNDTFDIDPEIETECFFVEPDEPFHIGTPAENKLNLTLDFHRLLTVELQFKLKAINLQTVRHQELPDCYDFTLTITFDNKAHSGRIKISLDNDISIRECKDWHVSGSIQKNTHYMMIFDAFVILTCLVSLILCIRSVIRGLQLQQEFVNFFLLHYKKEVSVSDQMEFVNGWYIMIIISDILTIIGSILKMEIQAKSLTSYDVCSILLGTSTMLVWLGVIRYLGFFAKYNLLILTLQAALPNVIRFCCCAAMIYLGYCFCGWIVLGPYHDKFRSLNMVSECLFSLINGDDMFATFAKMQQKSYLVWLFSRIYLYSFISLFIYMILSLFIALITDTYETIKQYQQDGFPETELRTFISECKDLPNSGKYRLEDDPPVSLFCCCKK
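system = HEK293 cells stably carrying human TRPML3-YFP | doses = one concentration, 3 µM nominal, 0.3% DMSO | timing = dye loading 1 h 37 °C then 30 min ambient, 125 s read | detection = Fluo-8 calcium dye fluorescence, ex 470-495, em 515-575 nm | benchmarks = high control carbachol 87 µM, low control DMSO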
zfTRPN1 agonist = zebrafish TRPN1 channel agonists, primary screen, cell-based, HEK293, calcium fluorescence | transient receptor potential cation channel N1 (TRPN1/NompC), Danio rerio | HEK293 zebrafish TRPN1-YFP, Fluo-8 calcium fluorescence; 100% = response to 87 µM carbachol | activation, % at 3 µM | actives 0.18% (n = 220,000) | AID 1424, 2008;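 active = activation above its plate's cutoff, the mean activation of test wells on that plate plus 3 SD, cut at about 19% in these data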
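System: zebrafish TRPN1-YFP in HEK293 cells / Dosing: 3 µM single point / Timing: dye loading 1 h at 37 °C, then 30 min room temperature / Signal: Fluo-8 calcium fluorescence, excitation 470-495 nm, emission 515-575 nm / Read-out basis: percent activation from peak over basal fluorescence ratio, control-normalized / Control set: high carbachol 87 µM, low DMSO alone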
OXTR pot cf = human OXTR potentiators, confirmation, fluorescence, CHO-OTR cells, triplicate; shares compounds with OXTR potentiator; Fluo-8 calcium fluorescence, potentiation; scaled from low-dose to maximal oxytocin; activation, % at 3 µM; 180 tested, under 10 active; AID 434985, 2010;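 active = mean percent activation over triplicates above a cutoff set from solvent-only control plates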;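 also: compounds tested in the presence of an EC15 dose of oxytocin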
V1R ag confirm = V1a receptor agonists, calcium signal, confirmation, Fluo-8 calcium fluorescence, CHO-V1R cells; shares compounds with V1aR counter; agonist; activation, % at 3 µM; actives 20% (n = 180); AID 434964, 2010;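 active = average activation exceeds primary screen hit cutoff, cut at about 21% in these data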;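 also: peak over basal fluorescence ratio during a 100 s FLIPR read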
OXTR ag counter = human OXTR agonists, counter-screen for V1R agonist project, fluorescence, CHO-OTR cells, triplicate. actives 10% (n = 180). AID 434969, 2010. shares compounds with V1aR counter. activation, % at 3 µM. Fluo-8 calcium fluorescence;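 active = mean activation over three repeats above the cutoff from the earlier oxytocin receptor agonist screen, cut at about 20% in these data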;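 also: peak over minimum fluorescence ratio within a 100 second FLIPR read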
Numbers stand for hits; i = inactive; nt = no result given. Rows were chosen to be rich in hits. Some 0.55% of all compounds tested hit in one or more screens of this group.

SMILES	OXTR ag	V1aR counter	OXTR potentiator	TRPML3 ag	zfTRPN1 agonist	OXTR pot cf	others
CCOc1ccc(OCC)c(Nc2cc(C)nc3ncnn23)c1	i	i	16	i	i	i
Cc1sc(NC(=O)CS(=O)(=O)c2ccccc2)c(C(N)=O)c1C	i	i	8.1	nt	nt	i
CCOc1ccc(C(=O)Nc2nnc(SCC(=O)NCC3CCCO3)s2)cc1OCC (centres undefined)	i	i	11	nt	nt	i
O=c1cnnc(N/N=C/c2ccc3c(c2)OCO3)[nH]1	i	i	10	i	i	i
CCOC(=O)c1nc(C)n(-c2ccc(Cl)cc2)n1	i	i	9.9	i	i	i
Cn1cc(CN2CCCC(C(=O)Nc3cccc(-c4cc5ccccc5[nH]4)c3)C2)cn1 (centres undefined)	i	i	i	nt	nt	nt
O=C(CSc1ccccn1)C12CC3CC(CC(C3)C1)C2	i	i	i	i	i	nt
Cn1nc(NC(=O)CC(C)(C)CC(=O)O)c2ccccc21	i	i	i	i	i	nt
Cc1cc(C)nc(-n2nc(C)c(Sc3ccc(F)cc3)c2N)n1	i	i	11	i	i	i
COc1cc(C[C@@H](CO)[C@H](CO)Cc2ccc(O)c(OC)c2)ccc1O	i	i	i	nt	nt	nt
C=CCn1c(N2CCCC2)nc2c1c(=O)[nH]c(=O)n2C	i	i	11	i	i	i
O=C(COc1ccc(-c2nnco2)cc1)Nc1ccc(C(F)(F)F)cc1	i	21.0	i	nt	nt	nt	V1R ag confirm=i;OXTR ag counter=i
CN(CC(=O)Nc1ccccc1C(F)(F)F)C(=O)c1cc([N+](=O)[O-])ccc1N1CCOCC1	i	i	i	nt	nt	nt
CC(C)C(C(=O)Nc1ccncc1)c1ccc(Cl)cc1 (centres undefined)	i	26.6	i	nt	nt	nt	V1R ag confirm=i;OXTR ag counter=i
CC(=O)C1C(c2ccc(F)cc2)c2c(noc2C)CC1(C)O (centres undefined)	i	i	i	i	i	nt
O=C(O)CN(c1ccccc1F)S(=O)(=O)c1ccccc1	i	i	10.7	i	i	i
CCCSc1nc(C)cc(C)c1S(=O)(=O)c1ccccc1C	i	i	i	i	i	nt
CC(NC(=O)NC(=O)c1cccc(Cl)c1)c1ccccc1 (centres undefined)	i	i	i	nt	nt	nt
Cc1cc(C)cc(N(C(=O)CCC(=O)Nc2ccccn2)C(C(=O)NC(C)C)c2ccc(O)cc2)c1 (centres undefined)	i	i	i	i	i	nt
CCCCc1ccc(NC(=O)N[C@H](C(=O)O)C(C)CC)cc1 (some centres undefined)	i	i	13	i	i	i
COc1ccc(S(=O)(=O)/N=C2/C=CC(=O)C(C)=C2C)cc1	i	i	i	i	i	nt
OC(CNC1CCCc2ccccc21)COc1ccc2ccccc2c1 (centres undefined)	i	i	i	i	i	nt
CCOC(=O)c1ccc2nc(NC(=O)C(C)C)sc2c1	i	i	i	i	i	nt
CC(C)=NOC(=O)c1c(C)noc1-c1snnc1C	i	i	i	i	i	nt
COc1ccc(N2C(=O)C(F)(F)C2c2cccc(F)c2)cc1 (centres undefined)	i	i	i	i	i	nt
SMILES	OXTR ag	V1aR counter	OXTR potentiator	TRPML3 ag	zfTRPN1 agonist	OXTR pot cf	others
COc1ccc(C2c3[nH]c4ccccc4c3C[C@H]3C(=O)N(c4ccccc4C(=O)N4CCC[C@H]4C(=O)O)C(=O)N23)cc1 (some centres undefined)	i	i	i	nt	nt	nt
CC(=O)Nc1ccc(Sc2ncccc2C(=O)Nc2cc(Cl)cc(Cl)c2)cn1	i	i	i	i	i	nt
COc1ccc(/C=N/NC(=O)c2nnn(-c3nonc3N)c2-c2cccc(OC)c2)cc1	i	26	i	nt	nt	nt	V1R ag confirm=25;OXTR ag counter=25
CC(C)CNC(=O)CC(=O)N/N=C/c1ccc(F)cc1	i	i	12	i	i	i
O=C(/C=C/c1cccs1)Nc1ccncc1	i	i	13	i	i	i
S=c1[nH]nc(-c2cccs2)n1/N=C/c1c(Cl)cccc1Cl	i	27.2	i	i	i	nt	V1R ag confirm=i;OXTR ag counter=i
CCCCn1c(N)c(N(CC)C(=O)c2ccc(-c3ccc(Cl)cc3)o2)c(=O)[nH]c1=O	i	i	12	nt	nt	i
NC(=S)Nc1ccc(Oc2ccc(NC(N)=S)cc2)cc1	i	i	i	i	i	nt
CC(C)c1ccc(NC(=O)C2CCC(CNC(=O)[C@@H]3Cc4ccccc4CN3)CC2)cc1 (some centres undefined)	i	23.6	i	nt	nt	nt	V1R ag confirm=i;OXTR ag counter=i
Cc1cccc(/N=C/c2sc3ccccc3c2O)n1	i	i	i	i	i	nt
O=C(O)c1cccc(CSc2nc(-c3ccc(Cl)cc3)cc(C(F)(F)F)n2)c1	i	21.4	i	i	i	nt	V1R ag confirm=i;OXTR ag counter=i
CC(Sc1ccc(Cl)cc1)C(=O)NCc1ccc2c(c1)OCO2 (centres undefined)	i	i	9.4	i	i	i
CCOc1cccc(-c2c(C(=O)N/N=C/c3cccs3)nnn2-c2nonc2N)c1	i	24	i	nt	nt	nt	V1R ag confirm=i;OXTR ag counter=i
O=c1c(-c2nc3ccccc3s2)cccn1Cc1ccc(Cl)cc1	i	22.4	i	i	i	nt	V1R ag confirm=i;OXTR ag counter=i
CCOc1ccccc1N1CCN(C(=O)c2csc(C)c2CC)CC1	i	i	i	i	i	nt
NS(=O)(=O)c1ccc2nc(NC(=O)Nc3ccc(F)cc3)sc2c1	i	24	i	nt	nt	nt	V1R ag confirm=i;OXTR ag counter=i
O=C(NC(Cc1cccc(F)c1)C(=O)O)C1CCCCC1 (centres undefined)	i	i	8.1	nt	nt	i
Cc1cc(Nc2ccccc2)nc(NCc2ccccc2)n1	i	i	i	i	i	nt
Cc1ccc(/C=N/NC(=O)c2nnn(-c3nonc3N)c2-c2ccc3c(c2)OCO3)s1	i	30	i	nt	nt	nt	V1R ag confirm=i;OXTR ag counter=i
CCOC(=O)N1CCN(C(=O)C2CCN(C(=O)Nc3ccccc3)CC2)CC1	i	i	11	nt	nt	i
Cc1cn([C@H]2C[C@H](O)[C@@H](COS(=O)(=O)O)O2)c(=O)[nH]c1=O	i	i	14	nt	nt	i
